The values below come from ChEMBL document CHEMBL3804770 (J Med Chem, 2016).

Molecules are shown by their SMILES. Activity calls are given as the source filed them. The rule behind the calls is not given here. Some results are limits rather than exact numbers.

The nature of series [1]: Ratio of photocytotoxic IC50 for human SKOV3 cells measured after drug wash out to photocytotoxic IC50 for human SKOV3 cells measured before drug wash out. The class given is functional, SK-OV-3.
The nature of series [2]: Drug degradation in complete medium at 10 uM after 96 hrs by HPLC analysis under dark conditions.
Series [3] deals with T1, Tubulin (Sus scrofa) (UniProt P02554+P02550). The series can be described thus: Induction of porcine brain tubulin polymerization at 1.5 uM irradiated with 5.6 mW/cm2 of far-red light for 30 mins measured every 2 mins for 1 hr by fluorescence analysis.
The nature of series [4]: Photocytotoxicity against human SKOV3 cells assessed as cell viability incubated for 24 hrs under dark conditions followed by 5.6 mW/cm2 of laser illumination for 30 mins measured 72 hrs post drug wash out by MTT assay. Format: functional, cell-based. The conditions noted are these: SK-OV-3. The procedure, abridged:
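SKOV-3 cells (5000/well) held 24 h in the dark with drug, illuminated at 690 nm, 5.6 mW/cm², 30 min (10 J/cm²). Medium then replaced with fresh medium to remove released material, followed by 72 h incubation and MTT readout (570 nm, 650 nm background), viability relative to untreated wells.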
In general terms: Tetrazolium dyes change colour on reduction, which living cells bring about.

Series [5] is described as follows: Photocytotoxicity against human SKOV3 cells assessed as cell viability incubated for 24 hrs under dark conditions followed by 5.6 mW/cm2 of laser illumination for 30 mins measured after 72 hrs by MTT assay. The class given is functional, cell-based. The conditions noted are these: SK-OV-3. The procedure, abridged: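 SKOV-3 cells (5000/well) dosed from 2 mM DMSO stocks diluted in medium; after 24 h dark incubation, plates illuminated uncovered on orbital shaker with 690 nm diode laser, 5.6 mW/cm² for 30 min (10 J/cm²). Incubated a further 72 h, then MTT read at 570 nm with 650 nm background; viability as percentage of untreated controls.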

Series [6] concerns the target T1, Tubulin (Sus scrofa). The series can be described thus: Induction of porcine brain tubulin polymerization at 30 uM measured every 2 mins for 1 hr by fluorescence analysis in presence of GTP. Summed up:
(§1)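 Fluorescence-based tubulin polymerization kit. Compound in DMSO diluted with water, then combined with tubulin and GTP in buffer at 37 °C. Fluorescence (excitation 360 nm, emission 450 nm) read every 2 min for 1 h.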

Series [7] can be described thus: Retention time of the compound at 10 uM by HPLC analysis. The class given is physicochemical. The procedure, abridged: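 Complete medium containing 10 µM compound held at 37 °C in the dark. Samples were extracted into dichloromethane, dried, and taken up in 5% DMSO in ACN. Isocratic HPLC with 90% ACN/10% 10 mM ammonium acetate at 0.5 mL/min; detection by diode array at 675 nm.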

Series [8] is described as follows: Ratio of compound IC50 to PTX IC50 for dark cytotoxicity against human SKOV3 cells. The settings on record: read-out: Ratio IC50. Format: cell-based, SK-OV-3.
A short description of series [9]: Drug degradation […] at 10 uM after 24 hrs by HPLC analysis under dark conditions. The class given is physicochemical. The settings on record: read-out: Drug degradation. The procedure, abridged: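 10 μM solution in complete cell culture medium, made from DMSO stock, kept at 37 °C in the dark. Aliquots taken at 0, 2, 24, 48, 96 and 168 h, extracted with dichloromethane, reconstituted in 5% DMSO in ACN. Analysed by isocratic HPLC (90% ACN/10% 10 mM ammonium acetate, 0.5 mL/min); remaining percentage versus t = 0, three experiments.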

Series [10] in a line: Drug uptake in nucleus of human SKOV3 cells at 0.5 uM after 23 hrs by tubulin tracker green fluorescent dye based confocal microscopy. The class given is ADME, cell-based. The conditions noted are these: sk-ov-3, 23 h. Summed up:
(§2)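 SKOV-3 cells grown in α-MEM with 10% bovine growth serum, 2 mM L-glutamine, penicillin/streptomycin and fungizone were seeded on coverslips, cultured 24 h, then exposed to prodrug at 500 nM for 24 h under minimal light. Tubulin tracker green, 1 µM final in HBSS, added 45-60 min at 37 °C, then washed. Confocal imaging: tracker excitation 488 nm/emission 500-550 nm, prodrug excitation 633 nm/emission 650-800 nm, three random fields per treatment.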

For series [11], the target named is T1, Tubulin (Sus scrofa). Kind of series: Induction of porcine brain tubulin polymerization at 3 uM after 40 mins by fluorescence analysis in presence of GTP. The procedure, abridged:
as §1

A short description of series [12]: nOctanol-phosphate buffer partition coefficient, log D of the compound at pH 7.4 incubated for 3 hrs in dark condition by fluorimeter. The conditions noted are these: octanol/water, pH 7.4, 3 h. The class given is physicochemical.
Series [13] in a line: Dark cytotoxicity against human SKOV3 cells assessed as cell viability after 72 hrs by MTT assay. The class given is cell-based. The conditions noted are these: SK-OV-3, 72 h. Summed up:
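SKOV-3 cells seeded at 5000/well, incubated 24 h, then treated from 2 mM DMSO stocks diluted in medium to final concentrations; kept in the dark 72 h. MTT ([…]) added, formazan dissolved in DMSO, absorbance 570 nm minus 650 nm background; viability as percentage of untreated wells.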

A short description of series [14]: Drug uptake in cytosol of human SKOV3 cells at 0.5 uM after 23 hrs by tubulin tracker green fluorescent dye based confocal microscopy. Format: ADME, cell-based, SK-OV-3. The procedure, abridged: as §2
Series [15] is described as follows: Retention time of the compound in DMSO treated with (Pc-(L-PTX)2) by mass spectroscopy/HPLC analysis. The class given is physicochemical.

T1 sequence (P02550 whole entry, looked up): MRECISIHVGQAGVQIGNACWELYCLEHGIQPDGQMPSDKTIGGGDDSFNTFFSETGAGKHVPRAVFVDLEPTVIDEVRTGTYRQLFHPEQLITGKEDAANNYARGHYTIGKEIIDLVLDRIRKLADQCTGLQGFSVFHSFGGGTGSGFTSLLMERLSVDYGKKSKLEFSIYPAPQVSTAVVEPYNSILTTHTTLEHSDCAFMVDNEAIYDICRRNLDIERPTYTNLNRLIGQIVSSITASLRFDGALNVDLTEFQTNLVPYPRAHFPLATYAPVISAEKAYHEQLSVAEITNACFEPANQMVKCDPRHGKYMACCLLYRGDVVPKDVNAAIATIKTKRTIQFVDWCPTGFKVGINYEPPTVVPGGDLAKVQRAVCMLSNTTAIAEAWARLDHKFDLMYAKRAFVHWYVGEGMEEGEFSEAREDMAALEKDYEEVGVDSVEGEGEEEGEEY
T1 sequence (P02554 whole entry, looked up): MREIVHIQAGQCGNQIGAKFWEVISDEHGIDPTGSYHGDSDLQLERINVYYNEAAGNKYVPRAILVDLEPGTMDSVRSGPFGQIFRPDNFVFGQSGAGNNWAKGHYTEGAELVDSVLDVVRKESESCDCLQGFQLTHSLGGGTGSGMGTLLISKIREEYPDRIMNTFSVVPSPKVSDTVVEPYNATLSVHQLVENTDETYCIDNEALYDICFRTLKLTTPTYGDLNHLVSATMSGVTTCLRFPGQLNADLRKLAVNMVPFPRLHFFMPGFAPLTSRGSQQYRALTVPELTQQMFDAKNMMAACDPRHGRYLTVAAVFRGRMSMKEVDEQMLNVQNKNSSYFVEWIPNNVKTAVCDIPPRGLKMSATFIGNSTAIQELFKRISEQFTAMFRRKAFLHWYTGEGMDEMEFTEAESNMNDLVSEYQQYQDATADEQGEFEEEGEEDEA

Take `CC(=O)O[C@H]1C(=O)[C@@]2(C)[C@H](O)C[C@@H]3OC[C@]3(OC(C)=O)[C@@H]2[C@@H](OC(=O)c2ccccc2)[C@]2(O)C[C@@H](OC(=O)[C@@H](OC(=O)CCC(=O)N3CCN(CCO[Si]4(OCCN5CCN(C(=O)CCC(=O)O[C@@H](C(=O)O[C@@H]6C[C@@]7(O)[C@H](OC(=O)c8ccccc8)[C@H]8[C@@]9(OC(C)=O)CO[C@H]9C[C@@H](O)[C@]8(C)C(=O)[C@H](OC(C)=O)C(=C6C)C7(C)C)[C@H](NC(=O)c6ccccc6)c6ccccc6)CC5)n5c6c7ccccc7c5/N=C5N=C(/N=c7/c8ccccc8/c(n74)=N/C4=NC(=N\6)/c6ccccc64)c4ccccc4\5)CC3)[C@H](NC(=O)c3ccccc3)c3ccccc3)C(C)=C1C2(C)C` (some centres undefined): the “Ratio IC50” value in [1] is recorded as 2. Further, in series [2], the degraded at 96 h, 10 µM was 14%. The outcome at Tubulin (Sus scrofa) [3], at Tubulin (Sus scrofa) [6] and at Tubulin (Sus scrofa) [11] was inactive. Further, the IC50 (usually the point on the concentration scale where inhibition reaches its midpoint) came to 53 nM in series [4], 24 nM in series [5] and 1280 nM in series [13]. The molecule further yielded a Retention_time in [7] of 21 min. The selectivity ratio in series [8] was determined as 270. In addition, the degraded at 24 h, 10 µM in series [9] was 4%. For the same molecule, the Drug uptake result in [10] was “Not Active”; in series [14], “Active”. Further, in [12], the logD (usually the decadic logarithm of the distribution of all forms, ionised or not, between an organic phase and buffer at a given pH) is above 3.1.

For `CC(=O)O[C@H]1C(=O)[C@@]2(C)[C@H]([C@H](OC(=O)c3ccccc3)[C@]3(O)C[C@H](OC(=O)[C@H](O)[C@@H](NC(=O)c4ccccc4)c4ccccc4)C(C)=C1C3(C)C)[C@]1(OC(C)=O)CO[C@@H]1C[C@@H]2O` [PACLITAXEL], the IC50 in [13] amounted to 4.7 nM. For the same molecule, the Retention_time in series [15] is reported as 11 min.

Consider `CC(=O)O[C@H]1C(=O)[C@@]2(C)[C@H]([C@H](OC(=O)c3ccccc3)[C@]3(O)C[C@H](OC(=O)[C@H](OC(=O)/C=C/N4CCN(CCO[Si]5(OCCN6CCN(/C=C/C(=O)O[C@@H](C(=O)O[C@H]7C[C@@]8(O)[C@@H](OC(=O)c9ccccc9)[C@@H]9[C@]%10(OC(C)=O)CO[C@@H]%10C[C@H](O)[C@@]9(C)C(=O)[C@H](OC(C)=O)C(=C7C)C8(C)C)[C@@H](NC(=O)c7ccccc7)c7ccccc7)CC6)n6c7c8ccccc8c6/N=C6N=C(/N=c8/c9ccccc9/c(n85)=N/C5=NC(=N\7)/c7ccccc75)c5ccccc5\6)CC4)[C@@H](NC(=O)c4ccccc4)c4ccccc4)C(C)=C1C3(C)C)[C@]1(OC(C)=O)CO[C@@H]1C[C@@H]2O`, for which the “Ratio IC50” value in series [1] came to 23. In series [2], this molecule returned a degraded at 96 h, 10 µM below 7%. Also, on Tubulin (Sus scrofa) [3], the result was Active. Also, the IC50 in [4] worked out at 89 nM; in series [5], 3.9 nM; in series [13], 910 nM. Further, the outcome on Tubulin (Sus scrofa) [6] and on Tubulin (Sus scrofa) [11] was inactive. For the same molecule, the Retention_time in series [7] amounted to 32 min. In [8], the selectivity ratio was 190. In addition, the Drug uptake entry in series [10] is reported as “Not Active”; in [14], “Active”. In series [12], this molecule gave a logD above 3.1.
